Drawing on ChEMBL document CHEMBL1138827, “Design of new cognition enhancers: from computer prediction to synthesis and biological evaluation” (2004), this text covers Number and Time for 10 molecules.

Each structure is given as a SMILES string.

In assay [1] the test system is Rattus norvegicus. Description: Effect on number of animals not entering the dark chamber after administration of 10 mg/kg of the compound.
Assay [2] deals with Rattus norvegicus. Description: Effect on increase in reflex latent time after administration of 1 mg/kg of the compound. Type of assay: functional. The procedure, abridged: (§1)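 Rats (180-200 g), scopolamine-induced amnesia in a step-through passive avoidance task. Scopolamine 2 mg/kg ip 15 min before training; test substance suspended in 0.5% Tween-80, given ip at 1 or 10 mg/kg 30 min before training; vehicle controls. Retention tested 24 h later: latency to enter dark chamber (max 180 s) and % animals not entering. n=12 per group.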

For assay [3], the system named is Rattus norvegicus. Description: Effect on latency to enter dark chamber after administration of 1 mg/kg of the compound. Type of assay: functional. The procedure, abridged: as §1
Assay [4] has as its system Rattus norvegicus. Description: Effect on increase in reflex latent time after administration of 10 mg/kg of the compound. Type of assay: functional. The procedure, abridged: as §1
For assay [5], the species on record is Rattus norvegicus. Description: […]. Type of assay: functional. The conditions noted are these: dose 400 mg/kg.
Assay [6] has as its system Rattus norvegicus. Description: Effect on increase in reflex latent time after administration of 400 mg/kg of the compound. It is filed as functional.
In assay [7] the test system is Rattus norvegicus. Put plainly: Effect on increase in reflex latent time after administration of 600 mg/kg of the compound. It is filed as functional.

`Oc1ccc(/C=N/c2nc3ccccc3s2)cc1`: the Number in the assay on Rattus norvegicus [1] was determined as 0%; with Rattus norvegicus [3], 58%. Moreover, the Time in the assay on Rattus norvegicus [2] is recorded as 104 s; with Rattus norvegicus [3], 15 s.
For `CC(=O)N1CCOC1c1cccc(Cl)c1` (configuration not stated), the Number was 58% in the assay on Rattus norvegicus [4] and 0% in the assay on Rattus norvegicus [3]. Moreover, the Time in the assay on Rattus norvegicus [2] was 25 s; with Rattus norvegicus [3] it was 103 s.
On to `O=[N+]([O-])c1ccc(/C=N/c2nc(-c3ccccc3)cs2)cc1`, for which the Number with Rattus norvegicus [1] was determined as 42%; in the assay on Rattus norvegicus [3], 58%. Besides, the results for the Time in the assay with Rattus norvegicus [2] and in the assay with Rattus norvegicus [3] were 157 s and 88 s, respectively.
In the same order, the values of `C(=N\c1nc(-c2ccccc2)cs1)/c1ccccc1` are 33%, 0%, 12 s and 68 s.
In the same order, the values of `Cc1csc(/N=C/c2ccc([N+](=O)[O-])cc2)n1` are 50%, 42%, 76 s and 126 s.
As to `O=[N+]([O-])c1ccc(/C=N/c2nccs2)cc1`, the figures for the Number in the assay on Rattus norvegicus [1] and in the assay on Rattus norvegicus [3] were 50% and 42%, respectively. The Time with Rattus norvegicus [2] was 68 s; in the assay on Rattus norvegicus [3], 129 s.
Take `Clc1ccc(/C=N/c2nccs2)cc1`: the Number in the assay with Rattus norvegicus [1] is 66%; with Rattus norvegicus [3], 25%. The Time with Rattus norvegicus [2] is 61 s; in the assay on Rattus norvegicus [3] it was 123 s.
In the same order, the values of `Oc1ccc(/C=N/c2nccs2)cc1` are 14%, 42%, 96 s and 41 s.
With `NC(=O)CN1CCCC1=O` [PIRACETAM], the Number in the assay filed under Rattus norvegicus [5] is on record as 33%; in the assay with Rattus norvegicus [7], 58%. This molecule also had a Time in the assay with Rattus norvegicus [6] of 75 s.
Molecule `CN1[C@@H]2C[C@@H](OC(=O)[C@H](CO)c3ccccc3)C[C@H]1[C@@H]1O[C@@H]12` [SCOPOLAMINE] registered a Time in the assay with Rattus norvegicus [2] of 53 s. The molecule also displayed a Number with Rattus norvegicus [3] of 17%.
